Data from ChEMBL document CHEMBL3745688, “Discovery of novel hybrids of diaryl-1,2,4-triazoles and caffeic acid as dual inhibitors of cyclooxygenase-2 and 5-lipoxygenase for cancer therapy” (Eur J Med Chem, 2016).

Tests used:
[1] = molecular target: T1, Prostaglandin G/H synthase 2 (Rattus norvegicus, UniProt P35355); experiment: Inhibition of COX2 in rat abdominal macrophages assessed as PGE2 production pretreated for 30 mins followed by addition of 10 uM arachidonic acid as substrate for 20 mins by EIA
T1 sequence (P35355 whole entry): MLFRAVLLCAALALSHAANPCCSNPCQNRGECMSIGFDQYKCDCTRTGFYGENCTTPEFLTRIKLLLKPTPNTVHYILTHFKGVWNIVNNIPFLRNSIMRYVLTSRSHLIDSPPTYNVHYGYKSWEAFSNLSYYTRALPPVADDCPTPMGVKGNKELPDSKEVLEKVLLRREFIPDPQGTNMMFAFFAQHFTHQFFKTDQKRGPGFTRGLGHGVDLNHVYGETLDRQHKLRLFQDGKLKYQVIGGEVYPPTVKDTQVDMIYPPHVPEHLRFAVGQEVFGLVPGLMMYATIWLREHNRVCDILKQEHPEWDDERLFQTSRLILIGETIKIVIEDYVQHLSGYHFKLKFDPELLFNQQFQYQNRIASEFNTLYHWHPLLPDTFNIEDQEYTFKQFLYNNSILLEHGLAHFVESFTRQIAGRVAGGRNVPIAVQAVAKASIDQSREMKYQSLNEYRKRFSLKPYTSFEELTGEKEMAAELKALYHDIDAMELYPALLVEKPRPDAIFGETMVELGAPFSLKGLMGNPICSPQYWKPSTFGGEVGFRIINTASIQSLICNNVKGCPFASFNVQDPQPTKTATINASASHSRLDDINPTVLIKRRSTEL

[2] = molecular target: T2, Polyunsaturated fatty acid 5-lipoxygenase (Rattus norvegicus, UniProt P12527); experiment: Inhibition of 5-LOX in Sprague-Dawley rat leukocytes assessed as A23187 stimulated LTB4 production pretreated for 30 mins followed by addition of A23187 for 30 mins by EIA; format: cell-based
T2 sequence (P12527 whole entry): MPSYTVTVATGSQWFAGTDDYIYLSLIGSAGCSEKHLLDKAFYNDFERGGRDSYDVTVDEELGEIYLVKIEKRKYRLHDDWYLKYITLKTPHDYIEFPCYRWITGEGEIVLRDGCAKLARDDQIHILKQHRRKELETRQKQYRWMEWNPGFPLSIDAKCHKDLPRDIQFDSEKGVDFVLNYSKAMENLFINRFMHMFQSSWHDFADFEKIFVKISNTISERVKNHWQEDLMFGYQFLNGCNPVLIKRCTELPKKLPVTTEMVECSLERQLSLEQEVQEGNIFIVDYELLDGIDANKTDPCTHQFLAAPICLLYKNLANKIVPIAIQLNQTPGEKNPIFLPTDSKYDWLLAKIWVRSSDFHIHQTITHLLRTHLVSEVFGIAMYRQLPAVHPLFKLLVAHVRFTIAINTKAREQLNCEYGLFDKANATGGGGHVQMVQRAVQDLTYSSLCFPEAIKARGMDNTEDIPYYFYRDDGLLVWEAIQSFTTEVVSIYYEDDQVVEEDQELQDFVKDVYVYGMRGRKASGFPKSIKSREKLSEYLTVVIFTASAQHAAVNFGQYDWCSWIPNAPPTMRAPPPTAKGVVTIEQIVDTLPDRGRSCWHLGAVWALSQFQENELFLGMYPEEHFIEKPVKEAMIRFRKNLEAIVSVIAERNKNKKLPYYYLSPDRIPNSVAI
Summary of the method: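 Rat peritoneal leukocytes collected from Sprague-Dawley rats primed i.p. with 0.2% glycogen (20 mL/kg). Cells in Hanks solution plated at 1.0×10^6/well and held 10 min at 37 °C. Pretreated 30 min with L-cysteine (10 mM), indomethacin (1 mg/L) and compound or DMSO. A23187 added for 30 min. LTB4 in the clarified supernatant measured by EIA; % inhibition from OD; IC50 by Bliss method.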

[3] = molecular target: T3, Prostaglandin G/H synthase 1 (Bos taurus, UniProt O62664); experiment: Inhibition of COX1 in calf endotheliocyte assessed as 6keto-PGF1alpha production pretreated for 20 mins followed by addition of 10 uM arachidonic acid as substrate for 20 mins by radioimmuno assay
T3 sequence (O62664 whole entry): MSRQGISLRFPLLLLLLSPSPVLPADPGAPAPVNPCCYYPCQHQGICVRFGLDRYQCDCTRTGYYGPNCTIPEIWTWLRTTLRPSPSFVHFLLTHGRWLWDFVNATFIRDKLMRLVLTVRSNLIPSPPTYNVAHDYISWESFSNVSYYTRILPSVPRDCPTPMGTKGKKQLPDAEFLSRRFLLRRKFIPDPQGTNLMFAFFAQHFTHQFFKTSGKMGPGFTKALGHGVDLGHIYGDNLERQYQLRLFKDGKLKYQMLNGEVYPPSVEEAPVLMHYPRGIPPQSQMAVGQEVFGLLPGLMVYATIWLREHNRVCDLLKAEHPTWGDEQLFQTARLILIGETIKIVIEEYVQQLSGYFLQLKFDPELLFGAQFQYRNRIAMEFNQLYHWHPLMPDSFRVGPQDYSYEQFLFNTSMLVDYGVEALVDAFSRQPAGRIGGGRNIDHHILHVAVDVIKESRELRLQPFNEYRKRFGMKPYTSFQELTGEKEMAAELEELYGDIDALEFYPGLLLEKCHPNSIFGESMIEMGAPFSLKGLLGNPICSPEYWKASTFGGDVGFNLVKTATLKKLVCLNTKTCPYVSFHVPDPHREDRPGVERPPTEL
Summary of the method: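 Endothelial cells from neonatal calf thoracic aorta plated at 1.0×10^6 in DMEM with 10% FBS and grown 24 h at 37 °C in 5% CO₂. Compound or DMSO added for 20 min, then arachidonic acid (10 μM) for another 20 min. 6-keto-PGF1α in the medium quantified by radioimmunoassay. IC50 is the mean of four determinations.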

[4] = Selectivity index, ratio of IC50 for rat COX2 to IC50 for calf COX1
Summary of the method: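 Ratio of COX-2 IC50 to COX-1 IC50. COX-2 was measured in rat peritoneal macrophages: 1.0×10^6/well in RPMI 1640 with 5% FCS, grown 24 h, COX-1 inactivated with 1 mM aspirin, COX-2 induced with LPS 1 µg/mL for 6 h, compound added for 30 min, then arachidonic acid 10 µM for 20 min, PGE2 read by EIA. COX-1 was measured in calf aortic endothelial cells by 6-keto-PGF1α radioimmunoassay.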

A549 = experiment: Antiproliferative activity against human A549 cells after 72 hrs by MTT assay; format: functional, cell-based; settings: A549, 72 h
Summary of the method: (§1)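 Cells seeded at 5×10^4/well, grown 24 h at 37 °C in 5% CO₂, then exposed to compounds dissolved in DMSO at a range of concentrations for 72 h. MTT (5 mg/mL in PBS) added for 4 h, then OD read at 570 nm. IC50 taken from dose-response curves, mean ± S.D. of three independent experiments.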

[5] = Antiproliferative activity against human Caco2 cells after 72 hrs by MTT assay; format: functional, cell-based; settings: Caco-2, 72 h; summary of the method: as §1
[6] = Antiproliferative activity against human PC3 cells after 72 hrs by MTT assay; format: functional, cell-based; settings: PC-3, 72 h; summary of the method: as §1
[7] = Antiproliferative activity against mouse B16F10 cells after 72 hrs by MTT assay; format: functional, cell-based; settings: B16-F10, 72 h; summary of the method: as §1
Mus musculus [8] = experiment: Toxicity in mouse xenografted with B16F10 cells assessed as body weight at 40 mg/kg, iv measured after 25 days (reference value: 28.1 +/- 1.7 g); format: organism-based, B16-F10; settings: in vivo, 600 h
Summary of the method: (§2)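 B16-F10 cells implanted subcutaneously in the right oxter of ICR mice weighing 18-22 g. After 7 days, animals weighed and randomized into groups of 10. Dosed intravenously with vehicle (saline with 1% DMSO/2% poloxamer, 0.4 ml/mouse), 40 mg/kg test agent, or 5-FU 20 mg/kg. Killed on day 25 after implantation. Tumors excised and weighed; inhibition = (1 − treated/vehicle mean tumor weight)×100; body weights recorded at start and end.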

[9] = Antitumor activity against mouse B16F10 cells xenografted in mouse assessed as inhibition of tumor growth at 40 mg/kg, iv after 25 days; format: functional; settings: B16-F10, iv, 600 h; summary of the method: as §2
Mus musculus [10] = experiment: Toxicity in mouse xenografted with B16F10 cells assessed as body weight at 20 mg/kg, iv measured after 25 days (reference value: 28.1 +/- 1.7 g); format: organism-based, B16-F10; settings: in vivo, 600 h
[11] = Antitumor activity against mouse B16F10 cells xenografted in mouse assessed as inhibition of tumor growth at 20 mg/kg, iv after 25 days; format: functional; settings: B16-F10, iv, 600 h
[12] = molecular target: T4, Prostaglandin G/H synthase 2 (Homo sapiens, UniProt P35354); experiment: Inhibition of COX-2 (unknown origin)
T4 sequence (P35354 whole entry): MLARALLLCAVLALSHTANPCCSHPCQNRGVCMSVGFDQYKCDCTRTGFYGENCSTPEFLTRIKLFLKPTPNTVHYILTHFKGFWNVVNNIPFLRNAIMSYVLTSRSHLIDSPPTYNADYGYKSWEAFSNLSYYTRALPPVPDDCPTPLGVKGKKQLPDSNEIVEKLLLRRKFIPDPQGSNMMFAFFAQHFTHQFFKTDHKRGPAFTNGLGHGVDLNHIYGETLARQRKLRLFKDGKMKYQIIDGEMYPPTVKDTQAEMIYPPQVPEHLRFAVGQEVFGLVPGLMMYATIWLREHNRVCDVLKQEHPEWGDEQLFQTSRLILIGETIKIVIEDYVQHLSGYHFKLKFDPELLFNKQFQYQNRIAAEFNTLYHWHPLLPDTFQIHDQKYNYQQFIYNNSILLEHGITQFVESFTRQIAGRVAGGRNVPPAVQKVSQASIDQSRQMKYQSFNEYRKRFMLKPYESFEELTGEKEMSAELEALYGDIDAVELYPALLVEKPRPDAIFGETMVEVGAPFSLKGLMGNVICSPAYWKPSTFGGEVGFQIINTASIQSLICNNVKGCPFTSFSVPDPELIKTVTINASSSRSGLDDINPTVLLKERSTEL

| SMILES | IC50 [1] [µM] | IC50 [2] [µM] | IC50 [3] [µM] | Ratio IC50 [4] | IC50 (A549) [µM] | IC50 [5] [µM] | IC50 [6] [µM] | IC50 [7] [µM] | Activity (Mus musculus [8]) [g] | inhibition in vivo at 40 mg/kg [9] [%] | Activity (Mus musculus [10]) [g] | inhibition in vivo at 20 mg/kg [11] [%] | IC50 [12] [µM] |
| --- | --- | --- | --- | --- | --- | --- | --- | --- | --- | --- | --- | --- | --- |
| CS(=O)(=O)c1ccc(-c2nc(SCCCNC(=O)/C=C/c3ccc(O)c(O)c3)nn2-c2ccc(F)cc2)cc1 | 0.12 | 0.71 | 13.2 | 0.009 | 22.1 | 20.9 | 23.1 | 18.7 |  |  |  |  |  |
| COc1cc(/C=C/C(=O)OCCSc2nc(-c3ccc(S(C)(=O)=O)cc3)n(-c3ccc(C(F)(F)F)cc3)n2)ccc1O | 0.21 | 0.81 | 20.5 | 0.01 | 6.78 | 9.05 | 7.46 | 8.65 | 26.3 | 58.9 |  |  |  |
| O=c1[nH]cc(F)c(=O)[nH]1 [FLUOROURACIL] |  |  |  |  |  |  |  |  |  |  | 26 | 68.2 |  |
| CSc1nc(-c2ccc(S(N)(=O)=O)cc2)n(-c2ccc(Cl)cc2)n1 |  |  |  |  | 29.5 | 41.2 | 37.5 | 32.3 |  |  |  |  | 0.37 |
| CS(=O)(=O)c1ccc(-c2nc(SCCCOC(=O)/C=C/c3ccccc3)nn2-c2ccc(Br)cc2)cc1 | 0.42 | 1.3 | 45.7 | 0.009 | 22.3 | 24.6 | 21.9 | 19.4 |  |  |  |  |  |
